In the library only some 4.6% were active in any assay of this set; here they are far more common.
DSG3 Ab inh: human desmoglein-3 autoantibody binding inhibition; binding (percent of control), % at 10 µM; AID 588358; DSG3-coupled beads, scFv-anti-DSG3-GFP binding, flow cytometry; hits give low values; 0.48% of 310,000 active;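 active means binding more than 3 SD below its plate's average and above zero; inconclusive means below that plate limit but binding exactly zero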;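 further: hits lower antibody fragment binding to DSG3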
ALR inh: human ALR oxidase inhibition via reduced H2O2 | inhibition, % (concentration not given with the values) | purified ALR, DTT oxidation, H2O2 HRP-luminol luminescence | P55789 | AID 485317 | 3.8% of 290,000 active;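 active means mean replicate inhibition above about 79%, with every replicate also reaching it, limit read from the data; inconclusive means only one of the two criteria met; inactive means mean below limit and not every replicate reaching it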
Target sequence (P55789 whole entry, looked up): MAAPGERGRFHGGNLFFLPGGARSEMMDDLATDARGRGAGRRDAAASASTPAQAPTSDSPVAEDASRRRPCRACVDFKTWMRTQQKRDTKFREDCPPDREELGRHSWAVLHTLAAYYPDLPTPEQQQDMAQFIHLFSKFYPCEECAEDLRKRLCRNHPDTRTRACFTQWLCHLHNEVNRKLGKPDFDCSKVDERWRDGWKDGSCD
NLRP3 yeast inh: NALP3 inhibition in yeast; Yeast reconstituted NLRP3/ASC/caspase-1, beta-gal luminescence, 24 h; 0.39% of 330,000 active; inhibition, % at 10 µM;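 active means inhibition of 50% or more; inactive means inhibition below 50%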
NALP1 yeast inh: blocks the NALP1 inflammasome reconstituted in yeast. S. cerevisiae NALP1/ASC/caspase-1 growth, X-gal OD620, 72 h. inhibition, % at 10 µM. 0.61% of 280,000 active; in the data active means inhibition mostly above about 24%, no sharp cut-off; inactive means mostly below about 32%
PolyA inh: yeast polyadenylation inhibition | S. cerevisiae SKY197-pL101 polyadenylation reporter, beta-gal luminescence; efflux-impaired pdr1/pdr3 knockout yeast; score 100 = 6 SD above DMSO | activity score, % at 12 µM | 0.02% of 300,000 active | AID 1875;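 active means lowest replicate activity score at least 50, where 100 means six control SD above control mean; inconclusive means lowest score under 50 but half or more replicates reach 50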;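 further: yeast exposed to compound for 9 h at 30 °C; higher score means more reporter readthrough which indicates perturbed polyadenylation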
Arrestin-AP2 inh: inhibitors of human beta-arrestin and AP2 interaction | FITC-arrestin peptide / GST-AP2 beads, flow cytometry; AP2 beta2 appendage carries R879A mutation | inhibition, % at 10 µM | AID 504490 | 0.31% of 340,000 active;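 active means inhibition above a set limit, near 3 SD of compounds lacking own fluorescence, cut at about 54% in these data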
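Assay system: GST-AP2 R879A bound to glutathione beads, E. coli-expressed; Medium: PBS with 0.05% Tween 20 and 0.1% BSA; Also added: fluorescein-tagged arrestin peptide at 50 nM final; Timing: 12 min plus 1 h, RT; Measured by: flow cytometry, FL1 (488/535 nm); Evaluation: percent drop in bead-associated FITC signal.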
Arr AP2 CP1: inhibitors of human beta-arrestin and AP2 interaction | shares compounds with Arrestin-AP2 inh | GST-AP2 beads, FITC arrestin peptide binding, flow cytometry; GST-fused beta2-adaptin appendage, R879A mutant | inhibition, % at 10 µM | 2% of 1,300 active | AID 504908;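 active means inhibition above a set limit, roughly 3 SD of non-fluorescent compound noise, cut at about 38% in these data; inactive means inhibition at or below that limit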;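 further: loss of bead fluorescence from 50 nM FITC arrestin peptide bound to appendage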
GST GSH counter: counter-screen for beta-arrestin AP2 inhibitors: GST-GSH bead binding. shares compounds with Arrestin-AP2 inh. GST-fluorescein binding to GSH beads, fluorescence. inhibition, % at 10 µM. 2% of 1,300 active. AID 588338;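 active means inhibition above 50%, about 3 SD of the inhibition seen with non-fluorescent compounds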;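 further: fluorescein maleimide labelled GST captured on 4 micron glutathione beads; higher means more loss of bead fluorescence from quenching or blocked binding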
A number is an active result; - = inactive; ? = inconclusive; . = no result given.

SMILES | DSG3 Ab inh | ALR inh | NLRP3 yeast inh | NALP1 yeast inh | PolyA inh | Arrestin-AP2 inh | Arr AP2 CP1 | GST GSH counter
O=S1(=O)N=C(N(CCO)/N=C/c2ccccc2)c2ccccc21 | - | . | - | - | - | 60.3 | - | -
CC(=O)Nc1ccc(-c2csc(NCc3ccccc3)n2)cc1 | - | - | - | - | - | - | . | .
Cc1cc(NC(=O)c2ccccc2)n(-c2nc3ccccc3[nH]2)n1 | - | - | - | - | - | - | - | -
CCN(CC)C(=O)CSc1ncnc2c(-c3cccs3)nsc12 | - | - | - | - | . | - | . | .
Nn1c(SCC(=O)N2CCN(S(=O)(=O)c3ccccc3)CC2)nnc1-c1cccs1 | - | - | - | - | - | 99 | - | -
COc1ccc2[nH]c(C(=O)NCc3ccccc3)c(C)c2c1 | - | - | - | - | - | - | . | .
CC12CCC(=O)N1C(C(=O)OCC(=O)Nc1ccc(S(N)(=O)=O)cc1)CS2 (stereo unspecified) | . | - | - | - | - | - | - | -
COc1ccc(NC(=O)/C(=C/c2cccnc2)NC(=O)c2cccs2)cc1 | - | - | . | - | - | 66 | - | -
CCOC(=O)C1(Cc2cccc(Cl)c2)CCCN(C(=O)CN2C(=O)CSC2=O)C1 (stereo unspecified) | - | - | - | - | - | 62 | - | -
CCc1ccccc1NC(=O)CNC(=O)c1cc(C2CC2)nn1-c1ccccc1 | - | . | - | . | . | - | . | .
Cc1ccc(C2CC(c3cccs3)=NN2C(=O)CSc2nc3ccccc3o2)cc1 (stereo unspecified) | - | - | - | - | - | 61.6 | - | -
Cc1cc(Oc2cccc3c2S(=O)(=O)N(C2CCCC2)CC(COCc2ccccc2)O3)cc(C)c1C (stereo unspecified) | - | . | . | . | . | 57 | - | -
COc1ccc(NC(=O)CC(C)=O)c(OC)c1 | - | . | - | - | - | - | - | -
CCOC(=O)c1c(-n2c(C)cc(C=O)c2C)sc2c1CCCC2 | - | - | - | - | - | - | . | .
O=C(CCc1ccc(S(=O)(=O)N2CCOCC2)cc1)Nc1ccc(F)cc1[N+](=O)[O-] | - | - | - | . | . | - | . | .
COc1ccc(CN(Cc2cc3cc4c(cc3[nH]c2=O)OCO4)C(=O)NC2CCCCC2)cc1 | - | - | - | - | - | - | - | -
COc1ccc(NC(=O)CCCNC(=O)Cn2cnc3sc4c(c3c2=O)CCCC4)c(OC)c1 | ? | - | - | - | - | - | . | .
CC(=O)OCC(=O)c1c[nH]c2ccccc12 | - | - | - | - | - | - | . | .
COc1cc(CC(=O)OCC(=O)N2CCCCC2)cc(OC)c1OC | - | - | - | - | ? | 57.8 | - | -
CCOC(=O)c1cnn(-c2ccc(C(C)C)cc2)c1NC(=O)C1CCC1 | - | - | - | - | - | 99 | - | -
CCOc1cc(N2CCOCC2)c(OCC)cc1NC(=O)CN1C(=O)NC(C)(c2ccc(OC)cc2)C1=O (stereo unspecified) | - | . | . | . | . | - | . | .
O=C(O)c1cccc(NC(=O)c2cccc(S(=O)(=O)N3CCc4ccccc43)c2)c1 | - | . | - | - | - | - | . | .
O=C(Nc1ccc2c(c1)OCCO2)c1coc2ccccc2c1=O | - | - | - | - | - | 89 | - | -
O=C(O)COCC(=O)Nc1ccc2c(c1)ncn2CCc1ccccc1 | - | - | - | - | - | 58 | - | -
O=C(O)c1ccccc1NC(=O)C1CCN(S(=O)(=O)c2cccc3nsnc23)CC1 | - | - | - | - | - | - | . | .
SMILES | DSG3 Ab inh | ALR inh | NLRP3 yeast inh | NALP1 yeast inh | PolyA inh | Arrestin-AP2 inh | Arr AP2 CP1 | GST GSH counter
CCN(CC)CCN(Cc1cc2cc3c(cc2[nH]c1=O)OCCO3)C(=O)NC1CCCCC1 | - | - | - | - | - | - | - | -
Cc1cccc(N2CCN(S(=O)(=O)c3ccc4c(c3)CCCN4C(=O)C3CCC3)CC2C)c1 (stereo unspecified) | - | - | - | - | - | - | . | .
CC12CCC(=O)N1C(C(=O)OCC(=O)Nc1cccc(Br)c1)CS2 (stereo unspecified) | - | - | - | - | - | - | - | -
O=C(CN1C(=O)C2CC=CCC2C1=O)Nc1ccc(F)cc1F (stereo unspecified) | . | - | - | . | . | - | . | .
Cc1occc1C(=O)N/N=C/C1=C(N2CCOCC2)C(=C\c2ccc(Cl)cc2Cl)/CC1 | - | - | - | - | - | 98 | - | -
Cc1cccc2cc(/C=C3\N=C(c4ccccc4)OC3=O)c(N3CCOCC3)nc12 | - | - | - | - | - | 67.3 | - | -
O=C(C1=C(O)C(=O)N(CCCn2ccnc2)C1c1cccc(Br)c1)c1ccco1 (stereo unspecified) | - | - | - | - | - | 55.2 | - | -
Nc1nc(SCc2ccccc2Cl)nc2nc3c(cc12)CCCC3 | - | - | - | - | - | - | . | .
O=C(COC(=O)c1ccccc1NC(=O)c1ccco1)NC1CCS(=O)(=O)C1 (stereo unspecified) | - | - | - | - | - | - | . | .
COc1cc(CNCCCN2CCOCC2)cc(Cl)c1OCC(=O)NC(C)(C)C | - | - | - | - | - | - | . | .
CCOC(=O)/C=C/C(=O)OCc1csc(CC(=O)Nc2ccccc2C)n1 | - | - | - | - | - | - | . | .
Cc1ccc(NC(=O)COC(=O)C2CSC3(C)CCC(=O)N23)c(C)c1 (stereo unspecified) | - | - | - | . | . | 68.8 | - | -
CC(=O)Nc1cccc(-c2cn3ccc(C)cc3n2)c1 | - | ? | - | - | - | - | . | .
O=C(CSc1nc2ccccc2c(=O)n1-c1ccccc1Cl)NC1CCS(=O)(=O)C1 (stereo unspecified) | . | - | - | . | . | - | . | .
CCCc1ccccc1OCCNC(=O)c1cc(=O)n(C)c(=O)n1C | - | . | - | - | - | 59.7 | - | -
O=C(c1ccccc1Nc1ccc(SC(F)F)cc1)N1CCCCC1 | - | . | - | - | - | - | . | .
O=C(CSc1ccc(-c2cccnc2)nn1)Nc1ccccc1C(F)(F)F | . | - | - | - | - | - | . | .
CCn1c(=O)n(CC)c2cc(N3CCCC3)c(NC(=O)c3ccc(OC)c(Br)c3)cc21 | - | - | - | - | - | - | - | -
CCOC(=O)C1CCN(C(=O)COC(=O)c2cc([N+](=O)[O-])ccc2N2CCOCC2)CC1 | - | - | - | . | - | - | . | .
O=S(=O)(Nc1ccc(O)c(Sc2nc3ccccc3s2)c1)c1ccc(F)cc1 | - | ? | - | - | - | - | . | .
COc1ccccc1C(CNC(=O)CCNS(=O)(=O)c1ccc(Br)cc1)N1CCCC1 (stereo unspecified) | - | . | . | . | . | - | . | .
CCOC(=O)c1ccccc1NC(=O)CN1C(=O)NC(C)(CCc2ccccc2)C1=O (stereo unspecified) | - | - | - | . | - | - | . | .
CCNC(=O)C1CCCc2c1[nH]c1ccc(Cl)cc21 (stereo unspecified) | - | - | - | - | - | - | . | .
COc1ccc(OC)c(NC(=O)C2CCN(S(=O)(=O)c3ccc4c(c3)CC(C)N4C(C)=O)CC2)c1 (stereo unspecified) | . | - | - | - | - | - | . | .
CCCN1CCN(C(=O)c2ccc3[nH]c(C)c(C)c3c2)CC1 | - | . | . | . | . | . | . | .

Bioassay records: PubChem BioAssay, several laboratories
